ChEMBL document CHEMBL1144173, “1-Benzylbenzimidazoles: the discovery of a novel series of bradykinin B(1) receptor antagonists” (Bioorg Med Chem Lett, 2008)
In brackets after ≈: the same amount, converted by molar mass.

Tests used:
B1 bradykinin receptor [1] = molecular target: T1, B1 bradykinin receptor (Rattus norvegicus, UniProt P97583); assay: Antagonist activity at rat bradykinin B1 receptor; format: functional
T1 sequence (P97583 whole entry): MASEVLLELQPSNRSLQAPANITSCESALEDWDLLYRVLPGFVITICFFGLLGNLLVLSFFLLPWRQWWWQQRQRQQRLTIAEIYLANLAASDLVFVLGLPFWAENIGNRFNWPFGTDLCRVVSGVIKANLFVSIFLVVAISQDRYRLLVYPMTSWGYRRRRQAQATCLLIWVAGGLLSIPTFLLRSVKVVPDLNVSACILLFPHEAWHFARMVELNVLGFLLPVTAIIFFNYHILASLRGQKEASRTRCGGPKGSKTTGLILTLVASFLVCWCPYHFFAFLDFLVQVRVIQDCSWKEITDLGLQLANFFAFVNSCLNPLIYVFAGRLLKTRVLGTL
Procedure, shortened: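 Rat B1 receptor tested in the same way as the cynomolgus assay: FLIPR Ca2+ transients with inhibition of DAKD-induced fluorescence measured across multiple compound concentrations to derive functional IC50.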

[2] = Oral bioavailability in rat at 10 mg/kg; format: ADME, organism-based; details: in vivo
B1 bradykinin receptor [3] = molecular target: T2, B1 bradykinin receptor (Homo sapiens, UniProt P46663); assay: Inhibition of human bradykinin B1 receptor
T2 sequence (P46663 whole entry): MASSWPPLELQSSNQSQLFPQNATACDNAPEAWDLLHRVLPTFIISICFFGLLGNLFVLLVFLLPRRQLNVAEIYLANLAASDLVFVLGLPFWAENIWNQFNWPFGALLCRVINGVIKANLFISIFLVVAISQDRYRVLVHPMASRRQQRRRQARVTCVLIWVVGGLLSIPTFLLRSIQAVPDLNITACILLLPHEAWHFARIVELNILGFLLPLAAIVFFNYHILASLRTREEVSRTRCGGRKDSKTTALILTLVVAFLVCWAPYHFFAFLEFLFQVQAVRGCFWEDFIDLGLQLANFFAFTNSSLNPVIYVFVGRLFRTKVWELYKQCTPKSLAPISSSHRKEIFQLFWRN

B1 bradykinin receptor [4] = molecular target: T3, B1 bradykinin receptor (Macaca fascicularis, UniProt Q3BCU0); assay: Antagonist activity at Cynomolgus monkey bradykinin B1 receptor expressed in CHO cells assessed as calcium transient by FLIPR assay; format: functional, cell-based
T3 sequence (Q3BCU0 whole entry): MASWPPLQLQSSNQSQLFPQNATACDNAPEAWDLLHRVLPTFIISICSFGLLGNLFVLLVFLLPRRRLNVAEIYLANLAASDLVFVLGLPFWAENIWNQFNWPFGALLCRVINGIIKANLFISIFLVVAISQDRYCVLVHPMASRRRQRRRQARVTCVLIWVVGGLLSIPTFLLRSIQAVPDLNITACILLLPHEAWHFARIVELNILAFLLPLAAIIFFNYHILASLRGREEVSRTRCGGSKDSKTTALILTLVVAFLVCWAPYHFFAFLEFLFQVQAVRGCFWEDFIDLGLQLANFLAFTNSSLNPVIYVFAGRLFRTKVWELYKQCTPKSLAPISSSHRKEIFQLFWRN

MDCK [5] = assay: Ratio of permeability from basolateral to apical over apical to basolateral side of MDCK cells expressing MDR1; format: ADME, cell-based, Canis lupus familiaris; details: dog
Procedure, shortened: (§1)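 MDR1-transfected MDCK cell monolayer. Apparent permeability (Papp) measured in the apical-to-basolateral and basolateral-to-apical directions. The A-to-B Papp is reported as passive permeability, and the efflux ratio is Papp(B→A)/Papp(A→B).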

MDR1 = assay: Passive permeability from apical to basolateral side of MDCK cells expressing MDR1; format: ADME, cell-based, Canis lupus familiaris; details: dog; procedure, shortened: as §1
MDCK [6] = assay: Ratio of permeability from basolateral to apical over apical to basolateral side of MDCK cells expressing MDR1 in presence of cyclosporine; format: ADME, cell-based, Canis lupus familiaris; details: dog
Procedure, shortened: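 MDR1-transfected MDCK monolayer run with 25 µM cyclosporine as P-gp inhibitor. Efflux ratio is Papp basolateral-to-apical divided by Papp apical-to-basolateral.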

[7] = Aqueous solubility at pH 7.4; format: physicochemical
Liver microsomes = assay: Metabolic stability in rat liver microsomes at 1 uM after 10 mins by LC-MS analysis in presence of NADPH; format: ADME, Microsome
Procedure, shortened: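 Pooled male rat liver microsomes at 0.5 mg/ml with compound at 1 µM, 37 °C. Reaction started with NADPH, and aliquots taken at 0 and 10 min. Percent parent remaining is the 10-min/0-min signal ratio, corrected by internal standard recovery.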

SMILES | IC50 (B1 bradykinin receptor [4]) | further results
CCCN1C(=O)C(NC(=O)Nc2ccc(N3CCN(c4ccncc4)CC3)cc2)N=C(CCc2ccccc2)c2ccccc21 (stereo not given) | – | Ki (B1 bradykinin receptor [1]): 0.92 nM; bioavailability [2]: < 4%; Ki (B1 bradykinin receptor [3]): 0.59 nM
CN(Cc1ccc(C#N)cc1)C(=O)CNC(=O)c1nc2ccccc2n1Cc1ccccc1 | > 5000 nM | Ratio (MDCK [5]): 3; Papp A→B (MDR1): 7 ×10⁻⁶ cm/s
CN1CCC(N2CCN(C(=O)[C@H]3CCCN3C(=O)c3nc4ccccc4n3Cc3ccccc3)CC2)CC1 | 3220 nM | –
CN1CCC(N2CCN(C(=O)[C@@H]3CCCN3C(=O)c3nc4ccccc4n3Cc3ccccc3)CC2)CC1 | 884 nM | –
CN(Cc1ccc(C(N)=O)cc1)C(=O)CNC(=O)c1nc2ccccc2n1Cc1ccccc1 | > 5000 nM | –
O=C(CCNC(=O)c1nc2ccccc2n1Cc1ccccc1)Nc1ccc2nc[nH]c2c1 | 744 nM | –
CCN(CC(=O)N1CCN(c2ccncc2)CC1)Cc1nc2ccccc2n1Cc1ccccc1 | > 5000 nM | –
CCN(CC(=O)N1CCN(C2CCN(C)CC2)CC1)Cc1nc2ccccc2n1Cc1ccccc1 | > 5000 nM | –
O=C(NCCC(=O)N1CCC2(CCOCC2)CC1)c1nc2ccccc2n1Cc1ccccc1 | 1990 nM | –
CN1CCC2(CCN(C(=O)CCNC(=O)c3nc4ccccc4n3Cc3ccccc3)CC2)C1 | 2910 nM | –
O=C1NCC2(CCN(C(=O)CCNC(=O)c3nc4ccccc4n3Cc3ccccc3)CC2)O1 | > 5000 nM | –
CN1CCC(N2CCN(C(=O)C3CCN(C(=O)c4nc5ccccc5n4Cc4ccccc4)CC3)CC2)CC1 | 4020 nM | –
CN(Cc1ccc(C2=NCCN2)cc1)C(=O)C1CCN(C(=O)c2nc3ccccc3n2Cc2ccccc2)CC1 | 188 nM | –
O=C(NCCC(=O)N1CCN(c2ccncc2)CC1)c1nc2ccccc2n1Cc1ccccc1 | 962 nM | –
CN(Cc1ccc(C2=NCCN2C)cc1)C(=O)CNC(=O)c1nc2ccccc2n1Cc1ccccc1 | 14 nM | –
Cc1nc(-c2ccc(CN(C)C(=O)CNC(=O)c3nc4ccccc4n3Cc3ccccc3)cc2)no1 | 718 nM | –
CN(Cc1ccc(C2=NCCN2)cc1)C(=O)CCNC(=O)c1nc2ccccc2n1Cc1ccccc1 | 54 nM | –
O=C(c1nc2ccccc2n1Cc1ccccc1)N1CCN(c2ccncc2)CC1 | > 5000 nM | –
CN(Cc1ccc(-n2ccnc2)cc1)C(=O)CNC(=O)c1nc2ccccc2n1Cc1ccccc1 | 626 nM | –
CN1CCC(N2CCN(C(=O)c3nc4ccccc4n3Cc3ccccc3)CC2)CC1 | > 5000 nM | –
CCC(NC(=O)c1nc2ccccc2n1Cc1ccccc1)C(=O)N1CCN(C2CCN(C)CC2)CC1 (stereo not given) | 1300 nM | –
CC(C)N(CC(=O)N1CCN(c2ccncc2)CC1)C(=O)c1nc2ccccc2n1Cc1ccccc1 | > 5000 nM | –
O=C(CCNC(=O)c1nc2ccccc2n1Cc1ccccc1)Nc1ccc2cn[nH]c2c1 | 524 nM | –
CN(Cc1ccc(CN2CCCCC2)cc1)C(=O)CNC(=O)c1nc2ccccc2n1Cc1ccccc1 | 196 nM | –
CN(Cc1ccc(C2=NCCN2)cc1)C(=O)CNC(=O)c1nc2ccccc2n1Cc1ccccc1 | 5 nM | IC50 (B1 bradykinin receptor [1]): 155 nM; Ratio (MDCK [5]): 23; Papp A→B (MDR1): 1 ×10⁻⁶ cm/s; Ratio (MDCK [6]): 1.5

SMILES | IC50 (B1 bradykinin receptor [4]) | further results
CCC(NC(=O)c1nc2ccccc2n1Cc1ccccc1)C(=O)N1CCN(c2ccncc2)CC1 (stereo not given) | > 5000 nM | –
CCCN(CC(=O)N1CCN(c2ccncc2)CC1)C(=O)c1nc2ccccc2n1Cc1ccccc1 | 355 nM | IC50 (B1 bradykinin receptor [1]): 396 nM
CCCN(CC(=O)N1CCN(C2CCN(C)CC2)CC1)C(=O)c1nc2ccccc2n1Cc1ccccc1 | 18 nM | IC50 (B1 bradykinin receptor [1]): 23 nM
CN1CCC(N2CCN(C(=O)CCNC(=O)c3nc4ccccc4n3Cc3ccccc3)CC2)CC1 | 601 nM | –
CN(Cc1ccc(-c2ccccn2)cc1)C(=O)CNC(=O)c1nc2ccccc2n1Cc1ccccc1 | 407 nM | –
CN(Cc1ccc(-c2nccs2)cc1)C(=O)CNC(=O)c1nc2ccccc2n1Cc1ccccc1 | 1170 nM | –
CN(Cc1ccc(-c2cc[nH]n2)cc1)C(=O)CNC(=O)c1nc2ccccc2n1Cc1ccccc1 | 2130 nM | –
O=C(CCNC(=O)c1nc2ccccc2n1Cc1ccccc1)Nc1ccc(C2=NCCN2)nc1 | 2 nM | IC50 (B1 bradykinin receptor [1]): 0.8 nM; Ratio (MDCK [5]): 42
O=C(NCC(=O)N1CCN(c2ccncc2)CC1)c1nc2ccccc2n1Cc1ccccc1 | 310 nM | IC50 (B1 bradykinin receptor [1]): 417 nM
CN(Cc1ccc(-c2nnn[nH]2)cc1)C(=O)CNC(=O)c1nc2ccccc2n1Cc1ccccc1 | > 5000 nM | –
CN(CC(=O)N1CCN(c2ccncc2)CC1)C(=O)c1nc2ccccc2n1Cc1ccccc1 | 1180 nM | –
CCN(CC(=O)N1CCN(c2ccncc2)CC1)C(=O)c1nc2ccccc2n1Cc1ccccc1 | 278 nM | –
CC(C)N(CC(=O)N1CCN(C2CCN(C)CC2)CC1)C(=O)c1nc2ccccc2n1Cc1ccccc1 | 465 nM | –
CCN(CC(=O)N(C)Cc1ccc(C2=NCCN2)cc1)C(=O)c1nc2ccccc2n1Cc1ccccc1 | 6 nM | IC50 (B1 bradykinin receptor [1]): 345 nM
O=C([C@H]1CCCN1C(=O)c1nc2ccccc2n1Cc1ccccc1)N1CCN(c2ccncc2)CC1 | 4070 nM | –
O=C([C@@H]1CCCN1C(=O)c1nc2ccccc2n1Cc1ccccc1)N1CCN(c2ccncc2)CC1 | > 5000 nM | –
CN(C)C(=O)c1ccc(CN(C)C(=O)CNC(=O)c2nc3ccccc3n2Cc2ccccc2)cc1 | > 5000 nM | –
CN1CCC(N2CCN(C(=O)CN(C)C(=O)c3nc4ccccc4n3Cc3ccccc3)CC2)CC1 | 268 nM | –
CN1CCC2(CC1)CCN(C(=O)CCNC(=O)c1nc3ccccc3n1Cc1ccccc1)CC2 | > 5000 nM | –
CN(Cc1ccc(-c2ncccn2)cc1)C(=O)CNC(=O)c1nc2ccccc2n1Cc1ccccc1 | 330 nM | –
CN1CCC(N2CCN(C(=O)CNC(=O)c3nc4ccccc4n3Cc3ccccc3)CC2)CC1 | 686 nM | –
Cc1c(C(=O)NCCC2CCN(C3CCN(C)CC3)CC2)n[nH]c1NC(=O)c1ccccc1Cl | – | IC50 (B1 bradykinin receptor [3]): 1.8 nM
O=C(c1nc2ccccc2n1Cc1ccccc1)N1CCC(C(=O)N2CCN(c3ccncc3)CC2)CC1 | 2310 nM | –
CN(Cc1ccc(C2=NCCN2)cc1)C(=O)c1nc2ccccc2n1Cc1ccccc1 | 1020 nM | –
CCN(CC(=O)N1CCN(C2CCN(C)CC2)CC1)C(=O)c1nc2ccccc2n1Cc1ccccc1 | 16 nM | IC50 (B1 bradykinin receptor [1]): 15 nM; Ratio (MDCK [5]): 55; Papp A→B (MDR1): 0.6 ×10⁻⁶ cm/s; solubility [7]: 120 µg/mL (≈ 239 µM); Stability (Liver microsomes): Stable; bioavailability [2]: < 5%
